Source: PubChem
Redox H2O2 prof: compounds producing H2O2 with reducing agent – biochemical, NIH compound library profiling, artefact control for MLSCN library redox annotation, primary screen | DTT-dependent redox cycling H2O2, phenol red/HRP absorbance; 100% = 100 µM peroxide control, 0% = buffer | 0.03% of 200,000 active | activation, % at 10 µM;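 active = activation of at least 50% relative to the plate's high and low controls in the primary single-dose screen; inactive = activation below 50%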;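 also: compound incubated with DTT at 0.8 mM final as the reducing agent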
p97 ATPase inh: blocks human p97 ATPase activity; P55072; recombinant p97 ATPase, Kinase-Glo ATP luminescence, 3 h; inhibition, % at 8 µM; 0.42% of 220,000 active; in the data active = inhibition above about 15%;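 also: 0% = DMSO vehicle and 100% = wells lacking enzyme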
PMI act satM6P: increases human PMI activity with near-saturating mannose 6-phosphate; P34949; coupled PMI enzyme assay, resazurin fluorescence, 20 min; hits give high values; 1 = untreated enzyme, 0 = substrate-free blank; activation factor at 20 µM; 0.34% of 190,000 active;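 active = activation factor of 2 or more at 20 µM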
Target sequence (P34949 whole entry, looked up): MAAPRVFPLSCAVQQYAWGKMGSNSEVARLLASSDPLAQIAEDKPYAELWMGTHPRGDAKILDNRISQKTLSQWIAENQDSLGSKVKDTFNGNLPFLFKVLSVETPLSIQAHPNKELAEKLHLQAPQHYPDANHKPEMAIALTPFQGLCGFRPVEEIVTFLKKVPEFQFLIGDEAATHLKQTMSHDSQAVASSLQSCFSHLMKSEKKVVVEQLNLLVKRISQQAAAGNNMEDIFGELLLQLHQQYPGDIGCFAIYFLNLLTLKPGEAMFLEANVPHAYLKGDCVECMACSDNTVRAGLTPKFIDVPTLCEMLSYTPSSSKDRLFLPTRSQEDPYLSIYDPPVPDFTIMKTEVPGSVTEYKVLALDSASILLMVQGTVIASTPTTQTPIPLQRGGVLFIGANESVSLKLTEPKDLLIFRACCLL
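Material: human phosphomannose isomerase with PGI, G6PDH, diaphorase coupling enzymes; amount: PMI at 15 ng/mL final; also added: Mannose-6-phosphate 1.0 mM (near-saturating) plus 0.22 mM NADP+; incubation: enzyme reaction with compound 20 min at room temperature; signal: resorufin fluorescence (Ex 544/Em 590 nm) from resazurin via diaphorase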
Tb hexokinase: blocks Trypanosoma brucei hexokinase 1 activity | recombinant TbHK1, G6PDH-coupled NADH A340 | inhibition, % at 10 µM | AID 1430 | 0.11% of 220,000 active;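 active = inhibition of 50% or more in the single-dose primary screen; inactive = inhibition below 50%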
G6PDH counter-1: counter-screen for G6PDH assay hits: L. mesenteroides G6PDH inhibition; Purified L. mesenteroides G6PDH, diaphorase/resazurin coupled fluorescence, 45 min; inhibition, % at 5 µM; 0.12% of 200,000 active; AID 1020; in the data active = inhibition above about 50%
PMI activator: increases human mannose-6-phosphate isomerase activity | purified human PMI, coupled resazurin fluorescence, 20 min; hits give high values; 1 = vehicle control, 0 substrate-free wells | 0.005% of 190,000 active | activation factor at 20 µM | P34949 | AID 1214;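 active = activation factor of 2 or more at 20 µM, relative to plate controls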
G6PDH counter-2: Leuconostoc glucose-6-phosphate dehydrogenase inhibition, counter-screen; shares compounds with Tb hexokinase; purified G6PDH, NADH absorbance, 1 h; inhibition, % at 10 µM; 7% of 210 active; AID 2516;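 active = at least 50% inhibition in the glucose-6-phosphate dehydrogenase coupled counterscreen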
TbHK1 confirm: T. brucei hexokinase 1 inhibition, rescreen; shares compounds with Tb hexokinase; recombinant TbHK1, G6PDH-coupled NADH A340 absorbance; inhibition, % at 10 µM; 10% of 210 active; AID 2560;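 active = inhibition of at least 50% in both of the two screening runs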;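 also: 0% and 100% set by the maximum and minimum signal control wells on each plate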
An asterisk follows results filed as active. Compounds with a hit are over-represented: about 0.91% of the library has one in this group of screens.

Screening COC(=O)CNC(c1ccccc1Cl)c1cc(Br)ccc1NS(=O)(=O)c1ccc(C)cc1 (stereo not given) returned Redox H2O2 prof 0, p97 ATPase inh -2, PMI act satM6P 0.9, Tb hexokinase 2, G6PDH counter-1 3 and PMI activator 0.8.
`COc1ccc(C(=O)Nc2ccc3oc(Cc4ccc(Cl)cc4)nc3c2)cc1OC` gave Redox H2O2 prof -2, p97 ATPase inh -8, PMI act satM6P 1, Tb hexokinase -17, G6PDH counter-1 -2 and PMI activator 0.9.
`CC(=O)/C(=N\Nc1ccccc1Cl)Sc1cccc2cccnc12` gave Redox H2O2 prof 0, p97 ATPase inh 2, PMI act satM6P 0.9, Tb hexokinase -5, G6PDH counter-1 -8 and PMI activator 0.9.
Screening CCCCCn1c(N)c(C#N)c2nc3ccccc3nc21 returned Redox H2O2 prof 0, p97 ATPase inh 0, PMI act satM6P 0.6, Tb hexokinase -17, G6PDH counter-1 11 and PMI activator 0.8.
CN(C)c1cccc(C(=O)OCC(=O)Nc2nccs2)c1 was read as Redox H2O2 prof 0, p97 ATPase inh 5, PMI act satM6P 0.9, Tb hexokinase 12, G6PDH counter-1 -5 and PMI activator 1.
COc1cccc2c(=O)c(C(=O)NCc3cccs3)c[nH]c12 was read as Redox H2O2 prof -3, p97 ATPase inh -2, PMI act satM6P 0.9, Tb hexokinase 53*, G6PDH counter-1 8, PMI activator 1, G6PDH counter-2 -13 and TbHK1 confirm -22.
Screening O=[N+]([O-])c1ccc(-c2nc(C(Cl)Cl)c3ccccc3n2)cc1 returned p97 ATPase inh 4 and Tb hexokinase -6.
For Cc1cccc(NC(=O)NC(C)C(c2ccccc2)N2CCN(C)CC2)c1 (stereo not given) the results were Redox H2O2 prof -1, p97 ATPase inh -5, PMI act satM6P 0.9, Tb hexokinase 3, G6PDH counter-1 4 and PMI activator 1.
COc1ccc(C(=O)Nc2cc(Cl)ccc2C(=O)O)cc1 was read as Redox H2O2 prof -1, p97 ATPase inh 7, PMI act satM6P 1, Tb hexokinase 53*, G6PDH counter-1 -1, PMI activator 1, G6PDH counter-2 -20 and TbHK1 confirm 65*.
COC(=O)c1ccccc1NC(=O)CCS(=O)(=O)c1ccc(Br)cc1 was read as Redox H2O2 prof -1, p97 ATPase inh -2, PMI act satM6P 1, Tb hexokinase 62*, G6PDH counter-1 1, PMI activator 1, G6PDH counter-2 -6 and TbHK1 confirm 67*.
Screening Cc1ccc(N2C(=O)CSC2c2cccnc2)cc1F (stereo not given) returned Redox H2O2 prof 0, p97 ATPase inh 1, PMI act satM6P 1, Tb hexokinase 55*, G6PDH counter-1 2, PMI activator 1.1, G6PDH counter-2 -2 and TbHK1 confirm 2.
Screening COc1cccc(C(=O)N2CCSC2=S)c1 returned Redox H2O2 prof 2, p97 ATPase inh 6, PMI act satM6P 1.1, Tb hexokinase 57*, G6PDH counter-1 0, PMI activator 1, G6PDH counter-2 -18 and TbHK1 confirm -6.
Screening O=C1CCC(C(=O)NCCCn2ccnc2)N1 (stereo not given) returned Redox H2O2 prof 0, p97 ATPase inh 3, PMI act satM6P 0.9, Tb hexokinase 58*, G6PDH counter-1 -9, PMI activator 0.9, G6PDH counter-2 -1 and TbHK1 confirm 2.
Screening CN1c2ccccc2C(C)(C)C12C=Nc1c(ccc3ccccc13)O2 (stereo not given) returned Redox H2O2 prof -4, p97 ATPase inh -1, PMI act satM6P 0.5, Tb hexokinase 2, G6PDH counter-1 10 and PMI activator 0.7.
`O=C(Nc1ccc(Cl)cc1)c1ccncc1` gave Redox H2O2 prof 0, p97 ATPase inh 0, PMI act satM6P 0.9, Tb hexokinase -4, G6PDH counter-1 1 and PMI activator 0.9.
